The record followed here is ChEMBL document CHEMBL1165976, “Synthesis and characterization of N,N-dialkyl and N-alkyl-N-aralkyl fenpropimorph-derived compounds as high affinity ligands for sigma receptors” (Bioorg Med Chem, 2010).

One assay concerns A549. Kind of assay: Cytotoxicity against human A549 cells. Format: functional, cell-based.
A further assay relates to HCT-15. Kind of assay: Cytotoxicity against human HCT15 cells. Format: functional, cell-based.
The subject of a further assay is HT-29. Kind of assay: Cytotoxicity against human HT-29 cells. Format: functional, cell-based.
The next assay relates to MDA-MB-231. Kind of assay: Cytotoxicity against human MDA-MB-231 cells. Format: functional, cell-based.
Assay [1] can be described thus: Cytotoxicity against human H1299 cells. Format: functional, cell-based. Conditions: NCI-H1299; call rule not given here.
The test system of the next assay is MCF-10A. Kind of assay: Cytotoxicity against human MCF10A cells. Format: functional, cell-based.
In a further assay the test system is MCF7. Kind of assay: Cytotoxicity against human MCF7 cells. Format: functional, cell-based.
Assay [2] deals with Sigma non-opioid intracellular receptor 1 (Cavia porcellus, UniProt Q60492). Kind of assay: Displacement of (+)-[3H]pentazocine from sigma 1 receptor in guinea pig liver homogenates after 1 hr by liquid scintillation counting. Format: tissue-based. In short, it runs like this:
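Microsomal membranes (17,000 g then 100,000 g pellets) from guinea pig liver, 25 µg/well, with 10 nM (+)-[3H]pentazocine and serial competitor concentrations for 1 h at 30°C. Filtered on 0.5% PEI-treated GF/B filters; bound label counted by liquid scintillation. Nonlinear regression, single-site fit; Ki by Cheng-Prusoff.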

For the next assay, the system named is NCI-H460. Kind of assay: Cytotoxicity against human NCI-H460 cells. Format: functional, cell-based.
The next assay has as its system SF-268. Kind of assay: Cytotoxicity against human SF268 cells. Format: functional, cell-based.
In a further assay the test system is SK-OV-3. Kind of assay: Cytotoxicity against human SKOV3 cells. Format: functional, cell-based.
Assay [3] can be described thus: Displacement of [3H]-ditolyl guanidine from sigma 2 receptor in rat liver membranes after 1 hr by liquid scintillation counting. Format: cell membranes, Membrane.
Another assay concerns DU-145. Kind of assay: Cytotoxicity against human DU145 cells. Format: functional, cell-based.
Assay [4] can be described thus: Selectivity ratio of Ki for sigma 2 receptor in rat liver membranes to Ki for sigma 1 receptor in guinea pig liver homogenates. Format: cell membranes. Conditions: Membrane.

Some results are limits rather than exact numbers.

Sigma non-opioid intracellular receptor 1, sequence (Q60492 whole entry): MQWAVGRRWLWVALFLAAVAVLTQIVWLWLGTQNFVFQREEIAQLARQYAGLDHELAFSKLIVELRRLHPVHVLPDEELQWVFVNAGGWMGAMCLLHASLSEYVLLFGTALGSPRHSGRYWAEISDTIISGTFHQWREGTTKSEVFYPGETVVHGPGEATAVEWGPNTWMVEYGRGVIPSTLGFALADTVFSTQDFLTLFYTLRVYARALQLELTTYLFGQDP

With `CCCN(CCCc1ccc(F)cc1)Cc1ccc(N)cc1`, the IC50 (in the assay with A549; in the assay with HCT-15; with HT-29; in the assay with MDA-MB-231; in assay [1]; with MCF-10A) was above 100 µM in each case. Besides, the IC50 in the assay with MCF7, with NCI-H460, with SF-268, with SK-OV-3 and with DU-145 was above 100 µM each time. In addition, the values for the Ki in assay [2] (read-out: Ki) and in assay [3] (read-out: Ki) were 0.164 µM and 2.15 µM, respectively. The Ratio Ki in assay [4] came out at 13.1.
On to `CCCNCCCc1ccc(F)cc1`, for which the Ki was 0.091 µM in assay [2] (read-out: Ki) and 0.23 µM in assay [3] (read-out: Ki). Further, in assay [4], the Ratio Ki is 2.53.
For `CCCNCCc1ccc([N+](=O)[O-])cc1` the same measures were 2.25 µM, 53.6 µM and 23.8.
In the case of `CCCN(CCCc1ccc(F)cc1)Cc1ccc(N=[N+]=[N-])c(I)c1`, the Ki in assay [2] (read-out: Ki) was 89 µM. In addition, the Ratio Ki in [4] was above 571.
On to `CCCN(CCCc1ccc([N+](=O)[O-])cc1)CCc1ccc(N)cc1`, for which the IC50 (in the assay with A549; in the assay on HCT-15; in the assay on HT-29; with MDA-MB-231; in assay [1]; in the assay with MCF-10A) was above 100 µM in each case. Besides, the IC50 in the assay with MCF7 is 88.1 µM; in the assay on NCI-H460, above 100 µM; with SF-268, above 100 µM; in the assay on SK-OV-3, above 100 µM; with DU-145, above 100 µM. For the same compound, the Ki in assay [2] (read-out: Ki) was 0.006 µM; in [3] (read-out: Ki), 0.0836 µM. In [4], the Ratio Ki was 13.9.
Turning to `CCCCCCCCN(CCCCCCCC)C(=O)CCc1ccc(F)cc1`, the Ki in assay [2] (read-out: Ki) is 53.6 µM; in assay [3], “Not Active”.
For `CCCN(CCCc1ccc(F)cc1)CCc1ccc(N=[N+]=[N-])c(I)c1`, the IC50 with A549 is above 100 µM; in the assay on HCT-15, 54.1 µM; in the assay on HT-29, 36.4 µM; in the assay with MDA-MB-231, 21.6 µM; in assay [1] it was 90.8 µM; in the assay on MCF-10A, 88.6 µM. In addition, the IC50 was 16.8 µM in the assay with MCF7; 40.3 µM in the assay on NCI-H460; 38.8 µM in the assay with SF-268; above 100 µM with SK-OV-3; 13.1 µM with DU-145. The figures for the inhibitory constant (Ki) in [2] (read-out: Ki) and in assay [3] (read-out: Ki) were 7.24 µM and 1.29 µM, respectively. Moreover, the Ratio Ki in [4] is 0.178.
As for `CCCCCCCCN(CCCCCCCC)CCCc1ccc(F)cc1`, the values for the Ki in assay [2] (read-out: Ki) and in assay [3] (read-out: Ki) were 0.665 µM and 1.65 µM, respectively. The Ratio Ki in [4] was found to be 2.49.
Consider `CCCN(CCCc1ccc(F)cc1)Cc1ccc(N)c(I)c1`, for which the Ki in assay [3] (read-out: Ki) turned out to be 133 µM. Further, in [4], the Ratio Ki was 0.339.
Turning to `CCCCN(CCCC)CCCc1ccc([N+](=O)[O-])cc1`, the IC50 with A549 was above 100 µM; in the assay with HCT-15 it was above 100 µM; with HT-29 it was above 100 µM; in the assay with MDA-MB-231 it was 57.1 µM; in assay [1], above 100 µM; in the assay with MCF-10A it was above 100 µM. The IC50 in the assay with MCF7 was 22.4 µM; with NCI-H460 it was 40.5 µM; with SF-268, above 100 µM; in the assay on SK-OV-3 it was 27.9 µM; in the assay with DU-145, 32.7 µM. In addition, the inhibition constant Ki was found to be 0.0003 µM in [2] (read-out: Ki) and 0.404 µM in assay [3] (read-out: Ki). The Ratio Ki in [4] turned out to be 1350.
As to `CCCN(CCCc1ccc(F)cc1)CCc1ccc(N)cc1`, the IC50 is above 100 µM with A549; above 100 µM with HCT-15; above 100 µM in the assay with HT-29; 68.1 µM with MDA-MB-231; above 100 µM in assay [1]; above 100 µM in the assay with MCF-10A. For the same compound, the IC50 in the assay on MCF7 was 41.3 µM; in the assay on NCI-H460, 44.8 µM; in the assay on SF-268, above 100 µM; in the assay with SK-OV-3, 20.2 µM; with DU-145, above 100 µM. In addition, the Ki was 2.59 µM in assay [2] (read-out: Ki) and 0.12 µM in assay [3] (read-out: Ki). In [4], the Ratio Ki was 0.046.
Consider `CCCCN(CCCC)C(=O)CCc1ccc(F)cc1`, for which the Ki in assay [2] (read-out: Ki) is 32.1 µM; in assay [3] (read-out: Ki), 126 µM. In [4], the Ratio Ki is 3.94.
Take `CCCN(Cc1cccc([N+](=O)[O-])c1)C(=O)CCc1ccc(F)cc1`: the Ki result in assay [2] is “Not Active”; in assay [3] (read-out: Ki) it was 236 µM.
Consider `CCCCN(CCCC)CCCc1ccc(F)cc1`, for which the IC50 (in the assay with A549; in the assay on HCT-15; in the assay with HT-29; in the assay with MDA-MB-231; in [1]; in the assay with MCF-10A) was above 100 µM each time. The IC50 is above 100 µM with MCF7; above 100 µM with NCI-H460; above 100 µM with SF-268; 56.2 µM with SK-OV-3; above 100 µM in the assay on DU-145. For the same compound, the results for the Ki in [2] (read-out: Ki) and in assay [3] (read-out: Ki) were 0.0177 µM and 0.685 µM, respectively. In addition, in [4], the Ratio Ki was found to be 38.7.
